Assay outcomes from PubChem.
HCT116 PTEN-null = growth suppression of PTEN-null HCT116, primary screen, cell-based, CellTiter-Glo | 1.2% of 140,000 active | viability, % at 10 µM | HCT116 PTEN-null viability, 60 h; hits give low values | AID 827, 2007;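 active = viability at or below a set limit, 4 SD under the median of all tested compounds, cut at about 3.7% in these data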;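 also: PTEN knockout HCT116 line with beta catenin targeted HCT116 as companion control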
Lmaj promast = Leishmania major promastigote growth inhibition, primary screen; Leishmania major promastigotes, resazurin fluorescence viability; inhibition, % at 10 µM; 9% of 200,000 active; in the data active = inhibition above about 50%;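 also: promastigotes grown with compound for 44 hours at 28 °C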
HCT116 bCat-KO = primary screen for growth suppressors in beta-catenin knockout HCT116 cells (colon tumor, human); HCT116 beta-catenin knockout viability, CellTiter-Glo, 60 h; hits give low values; viability, % at 10 µM; 1.5% of 140,000 active;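 active = viability at or under a set limit, the compound median less 4 SD, cut at about 6% in these data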;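 also: 0% = Hyamine 1622 control at 20 µM and 100% = untreated cell control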
PMI act satM6P = human PMI activators, high substrate, primary screen, biochemical, fluorescence intensity, near-saturating mannose 6-phosphate; Mannose-6-phosphate isomerase (Homo sapiens), P34949; coupled PMI enzyme assay, resazurin fluorescence, 20 min; hits give high values; 1 = untreated enzyme, 0 = substrate-free blank; activation factor at 20 µM; 0.34% of 190,000 active; AID 1216, 2008;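 active = activation factor of 2 or more at 20 µM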
Target sequence (P34949 whole entry, looked up): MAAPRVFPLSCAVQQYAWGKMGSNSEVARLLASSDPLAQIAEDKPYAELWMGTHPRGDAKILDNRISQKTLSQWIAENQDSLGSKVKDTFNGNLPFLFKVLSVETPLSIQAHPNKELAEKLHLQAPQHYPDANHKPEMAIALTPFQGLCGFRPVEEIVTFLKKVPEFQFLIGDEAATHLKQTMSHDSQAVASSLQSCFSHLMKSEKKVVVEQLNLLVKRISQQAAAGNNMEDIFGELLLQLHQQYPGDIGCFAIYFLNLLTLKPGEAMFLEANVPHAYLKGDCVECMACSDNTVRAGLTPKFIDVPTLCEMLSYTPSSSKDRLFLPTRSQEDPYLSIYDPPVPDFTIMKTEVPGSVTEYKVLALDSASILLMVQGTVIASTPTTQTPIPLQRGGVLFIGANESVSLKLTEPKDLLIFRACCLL
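Test system: human PMI in coupled enzyme assay; Input: PMI at 15 ng/mL final; Medium: HEPES buffer, pH 7.4; Schedule: 20 min incubation at room temperature; Technique: resorufin fluorescence at Ex 544/Em 590 nm; Compound: 20 µM single dose; Probe or stimulus: Near-saturating mannose-6-phosphate, 1.0 mM.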
PMI act = activators of human PMI, primary screen, biochemical, fluorescence intensity, near-Km mannose 6-phosphate; Mannose-6-phosphate isomerase (Homo sapiens), P34949; activation factor at 20 µM; purified human PMI, coupled resazurin fluorescence, 20 min; hits give high values; 1 = vehicle control, 0 substrate-free wells; 0.005% of 190,000 active;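 active = activation factor of 2 or more at 20 µM, relative to plate controls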
Lmaj promast 1uM = Leishmania major promastigote growth inhibition, confirmation, 1 µM repeat of primary hits; inhibition, % at 1 µM; AID 1258, 2008; shares compounds with Lmaj promast; L. major promastigote growth, resazurin fluorescence, 48 h; 13% of 1,100 active;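 active = inhibition above about 50% in both repeat tests, limit read from the data; inconclusive = one repeat under the set limit, the other over it; inactive = both repeats under the set limit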
Numbers without * were called inactive; ? = inconclusive; . = not tested or not shown. Rows were chosen to be rich in hits. Some 9.6% of all compounds tested hit in one or more screens of this group.

SMILES | HCT116 PTEN-null | Lmaj promast | HCT116 bCat-KO | PMI act satM6P | PMI act | Lmaj promast 1uM
CC1(C)CC(=O)C2=C(C1)N(c1ccc(F)cc1)C(=O)C2(NC(=O)c1ccccc1)C(F)(F)F (stereo not given) | 102.5 | -3.0 | 96.7 | 0.9 | 0.8 | .
COc1ccc(S(=O)(=O)N2CCOCC2)cc1NC(=O)CN1CCCC1 | . | -2.0 | . | 0.9 | 0.9 | .
CCCCCCNC(=O)CC(NS(=O)(=O)c1ccc(NC(C)=O)cc1)C(C)C (stereo not given) | 87.6 | -7.8 | 93.7 | 0.9 | 0.9 | .
Nc1n[nH]c(-c2ccccc2[N+](=O)[O-])n1 | 92.8 | 60.3* | 94.9 | 1 | 1.1 | -3.7
CC(C)N=C(NS(=O)(=O)c1ccccc1)C(Cl)(Cl)Cl | 2.0* | 84.7* | 3.5* | 1 | 0.9 | ?
Cc1nc2ccc(C(C(F)(F)F)(C(F)(F)F)C(F)(F)F)cc2[nH]1 | 54.8 | 100.1* | 53.2 | 0.9 | 0.9 | 21.5
CC(=O)Nc1cccc(C(=O)/C=C/c2cccs2)c1 | 1.6* | 93.1* | 1.5* | 1.1 | 1.2 | -8.2
Cc1[nH]c2ccccc2c1C(c1ccccn1)N1CCC(C(N)=O)CC1 (stereo not given) | 68.7 | 59.7* | 64.4 | 1 | 1.1 | 5.1
Cc1ccccc1-n1sc2cc(F)ccc2c1=O | . | 80.0* | . | 0.2 | -0.1 | -21.3
C1=C(CCNCC2CCCCC2)CCCC1 | 58.6 | 92.4* | 64.2 | 1.1 | 1.1 | 47.1
COc1ccnc(N=CNOCc2ccc(F)cc2Cl)c1C#N | 114.5 | 7.6 | 111.7 | 1.1 | 1.1 | .
Cc1c(NC(=O)c2cc3nc(-c4ccc(Cl)cc4)cc(C(F)(F)F)n3n2)c(=O)n(-c2ccccc2)n1C | 73.4 | -7.6 | 69.3 | 0.9 | 1 | .
O=C(c1ccccc1)N1CCN(c2ccc([N+](=O)[O-])c(NCc3cccnc3)c2)CC1 | 84.2 | 44.6 | 89.8 | 0.8 | 0.9 | .
O=C(/C=C/c1ccc(Cl)cc1Cl)N1CCN(c2ccccc2[N+](=O)[O-])CC1 | 100.0 | 0.5 | 77.1 | 0.9 | 1 | .
Cc1nc(-c2ccccc2)sc1-c1nc(-c2ccncc2)ncc1S(=O)(=O)c1ccccc1 | 8.1 | 58.5* | 9.4 | 1 | 0.9 | 17.5
O=S(=O)(Nc1nc2ccccc2nc1NCc1ccco1)c1cccs1 | 31.4 | -4.0 | 22.1 | 1.9 | 1.5 | .
Cc1c(C(=O)NCc2ccco2)sc2nc(-c3ccccc3)cn12 | 98.2 | 7.4 | 92.0 | 0.8 | 0.8 | .
c1ccc(-c2nc(-c3cccs3)[nH]c2-c2ccccc2)cc1 | 68.3 | 53.4* | 74.2 | 1 | 1 | 8.3
COc1ccc(NC(=O)CN2C(=O)C(C)SC(C)C2=O)c(OC)c1 (stereo not given) | 100.5 | -8.0 | 92.7 | 1 | 0.9 | .
COc1ccc2nc(-c3ccccc3)[nH]c2c1 | 78.8 | 68.8* | 72.2 | 1 | 1 | -5.4
CCn1c(=O)n(CC)c2cc(S(=O)(=O)Nc3cc(C)cc(C)c3C#N)ccc21 | 99.5 | 12.7 | 55.5 | 1.5 | 1.3 | .
CC(C(=O)NCCC1=CCCCC1)c1ccc([N+](=O)[O-])cc1 (stereo not given) | . | 2.2 | . | 1 | 1 | .
Cc1cc(N)nc(C)c1C#N | . | -6.7 | . | 1 | 1.1 | .
Brc1cccc(-c2nnc3n2CCCCC3)c1 | 109.8 | -2.5 | 103.9 | 0.9 | 0.9 | .
Cc1sc(NC(=S)NC(=O)c2ccco2)c(C#N)c1C | . | -2.6 | . | 1 | 1 | .
O=C(Oc1ccc(Cl)c2cccnc12)c1cccc([N+](=O)[O-])c1 | 22.5 | 99.3* | 26.2 | 0.8 | 0.8 | 0.7
Cc1ccc(-n2cccn2)c(CN2CCC(CO)(CCc3ccccc3)CC2)c1 | . | 4.0 | . | 1 | 1 | .
CCOC(=O)c1ccc2c(c1)nc(C1CCN(S(=O)(=O)c3cccs3)CC1)n2CC | 58.8 | 100.0* | 62.7 | 0.9 | 0.9 | 5.0
c1ccc(COn2nnc3ccccc32)c(COn2nnc3ccccc32)c1 | 65.2 | 86.9* | 82.7 | 0.8 | 0.9 | -9.2
COc1cc(/C=N/NC(=O)c2cccnc2)ccc1OC(=O)c1ccc2c(c1)OCO2 | 92.7 | -1.3 | 90.3 | 0.9 | 1 | .
